One assay deals with DU-145. Description: Antiproliferative activity against human DU145 cells after 72 hrs by MTS assay. The class given is functional, cell-based. The following applies: DU-145, 72 h. The gist of the method:
(§1)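 Cells seeded at 2000 per well, exposed to varying compound concentrations for 72 h. Viability read by MTS assay. IC50 values are means of two separate experiments, each run in triplicate.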

The test system of a further assay is PC-3. Description: Antiproliferative activity against human PC3 cells after 72 hrs by MTS assay. The class given is functional, cell-based. As to conditions: PC-3, 72 h. The gist of the method:
as §1
(Formazan colour is commonly taken as a measure of viable cells.)

The next assay concerns LNCaP. Description: Antiproliferative activity against human LNCaP cells after 72 hrs by MTS assay. It counts as functional, cell-based. The gist of the method:
as §1

For a further assay, the system named is MCF7. Description: Antiproliferative activity against human MCF7 cells after 72 hrs by MTS assay. The class given is functional, cell-based. The following applies: MCF7, 72 h. The gist of the method: as §1
Assay [1] concerns the target Signal transducer and activator of transcription 3 (Homo sapiens) (UniProt P40763). Description: Inhibition of STAT3 binding to DNA.

SMILES strings stand for the structures. Activity calls are given as the source filed them. No cut-off for these calls is given here.

Chain of Signal transducer and activator of transcription 3 (Homo sapiens) (P40763 whole entry): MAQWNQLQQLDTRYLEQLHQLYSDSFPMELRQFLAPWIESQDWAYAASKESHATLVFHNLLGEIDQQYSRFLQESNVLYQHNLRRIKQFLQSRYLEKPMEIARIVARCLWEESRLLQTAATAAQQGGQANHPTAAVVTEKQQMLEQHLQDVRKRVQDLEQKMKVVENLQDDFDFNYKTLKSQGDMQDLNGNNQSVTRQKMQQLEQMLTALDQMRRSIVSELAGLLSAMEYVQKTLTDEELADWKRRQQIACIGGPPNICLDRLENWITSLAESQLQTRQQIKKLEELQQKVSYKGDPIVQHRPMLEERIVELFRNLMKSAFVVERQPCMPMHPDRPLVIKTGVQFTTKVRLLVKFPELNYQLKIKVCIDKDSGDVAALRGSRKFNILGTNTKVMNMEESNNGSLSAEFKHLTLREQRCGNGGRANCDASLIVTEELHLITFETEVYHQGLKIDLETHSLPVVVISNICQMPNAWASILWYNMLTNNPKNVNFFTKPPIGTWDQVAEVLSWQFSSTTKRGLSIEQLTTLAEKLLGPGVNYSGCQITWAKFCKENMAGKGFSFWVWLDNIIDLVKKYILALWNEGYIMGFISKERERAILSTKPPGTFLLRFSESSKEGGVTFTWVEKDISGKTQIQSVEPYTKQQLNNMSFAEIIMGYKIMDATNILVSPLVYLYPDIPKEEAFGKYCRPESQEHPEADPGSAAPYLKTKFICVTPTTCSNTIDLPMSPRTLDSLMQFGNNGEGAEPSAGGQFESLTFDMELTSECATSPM

Turning to `COc1cccc2c1C(=O)c1cccc(C(C)=O)c1C2=O`, the IC50 in the assay on DU-145, with PC-3 and with LNCaP was above 100 µM throughout.
With `C[C@@H]1CC(=O)c2c(ccc3c2C(=O)c2cccc(O)c2C3=O)C1` [OCHROMYCINONE], the IC50 with DU-145 was 12.2 µM; with MCF7, 124 µM; in the assay with PC-3, 18.7 µM. Besides, in assay [1], the result was Active.
`CC(=O)c1cccc2c1C(=O)c1cccc(O)c1C2=O`: the IC50 with DU-145 is 16.2 µM; in the assay on MCF7 it was 88.5 µM; in the assay on PC-3, 13.4 µM; with LNCaP, 34.1 µM.
Take `COc1cccc2c1C(=O)c1c(C(C)=O)cccc1C2=O`: the IC50 with DU-145, in the assay with PC-3 and with LNCaP was above 100 µM each time.
Turning to `CC(=O)c1cccc2c1C(=O)c1c(O)cccc1C2=O`, the IC50 with DU-145 came to 31.5 µM; in the assay with PC-3 it was 32.4 µM; in the assay with LNCaP it was 31.5 µM.

Broadly, the IC50 is the point on the concentration scale where inhibition reaches its midpoint. Read a low IC50 as greater potency in that assay.
